These results are taken from BindingDB's records for doi:10.1021/jm000269t (Amgen, 2000).

In this assay the target is T1, Neuropeptide Y receptor type 5 (Homo sapiens, UniProt Q15761).
T1 sequence (Q15761 whole entry): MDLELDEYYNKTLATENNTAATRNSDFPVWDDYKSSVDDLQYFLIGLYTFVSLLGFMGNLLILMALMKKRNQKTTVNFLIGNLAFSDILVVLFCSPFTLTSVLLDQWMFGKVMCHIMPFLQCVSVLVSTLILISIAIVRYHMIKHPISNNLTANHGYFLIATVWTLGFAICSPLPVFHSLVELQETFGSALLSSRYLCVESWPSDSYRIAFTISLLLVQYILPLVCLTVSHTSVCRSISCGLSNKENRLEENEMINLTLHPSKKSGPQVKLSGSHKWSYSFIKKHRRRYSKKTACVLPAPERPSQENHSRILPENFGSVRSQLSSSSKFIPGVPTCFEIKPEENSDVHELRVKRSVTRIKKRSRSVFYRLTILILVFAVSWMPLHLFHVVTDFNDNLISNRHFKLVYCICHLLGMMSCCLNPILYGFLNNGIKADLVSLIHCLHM
The assay can be described thus: Affinity for human neuropeptide Y receptor Y5, binding was evaluated in an in vitro radioligand [125I]PYY binding assay. In short, it runs like this:
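HEK 293 cells expressing human Y5 receptor, harvested in PBS and homogenized in sucrose buffer; membranes washed by repeated 48000g spins and resuspended in MEM/Earle's assay buffer (25 mM HEPES, 0.1% BSA, STI, Pefabloc, pH 7.4). Membranes (200 µg tissue) incubated with compounds and 0.15 nM [125I]PYY, 2 h at 30 °C. Nonspecific binding defined with 1 µM PYY. Filtration read-out; IC50 by nonlinear regression, averaging at least two 6-point curves.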

Molecule `Cc1ccc(-c2cc3nc(C)nc(N4CCCCC4)c3[nH]2)cc1` [2-Methyl-4-piperidin-1-yl-6-p-tolyl-5H-pyrrolo[3,2-d]pyrimidine] yielded an IC50 of 0.5 nM.

The molecule `Cc1nc(N2CCCCC2)c2[nH]c(-c3ccc(C)o3)cc2n1` [2-Methyl-6-(5-methyl-furan-2-yl)-4-piperidin-1-yl-5H-pyrrolo[3,2-d]pyrimidine] returned an IC50 of 0.5 nM.
